Compound activity: PubChem BioAssay, several laboratories
Sampled rows, rich in hits. Any-hit rate of the full collection: about 2.2%.
MEX-5 binding: C. elegans MEX-5 TCR-2 RNA binding activity; activity score (negative = inhibition of binding), % at 10 µM; MEX-5/FITC-TCR2 RNA binding, fluorescence polarization; active compounds read low; AID 1832; 300,000 tested, 0.38% active;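 active = inhibition past about -25% in most replicates, and total fluorescence under double the plate's negative control median, limit read from the data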
GLD-1 TGE inh: GLD-1-TGE RNA interaction inhibition (C. elegans); Q17339; purified GLD-1 + fluorescein TGE RNA, fluorescence polarization; inhibition, % at 5.96 µM; 320,000 tested, 0.44% active; AID 2280;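 active = percent inhibition above a per-plate cutoff, the plate mean of test compounds plus 3 SD, cut at about 30% in these data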
IMP-1 inh: inhibitors of Pseudomonas aeruginosa IMP-1 metallo-beta-lactamase. purified IMP-1, nitrocefin hydrolysis, epi-absorbance fluorescence. AID 1556. inhibition, % at 5.6 µM. 290,000 tested, 0.45% active;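 active = inhibition above the mean plus 3 SD of all compounds in the same screening run, cut at about 4.5% in these data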
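System: Purified IMP-1 | Read-out basis: Percent enzyme inhibition | Controls: IMP-1 with DMSO as 0%, enzyme-free DMSO as 100% | Replicates: One well per compound | Doses: 5.6 µM nominal single concentration | Detection: Epi-absorbance fluorescence, 480 nm excitation, 530 nm emission | Incubation: 25 °C, 15 min preincubation, 25 min reaction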
BCLXL inh: inhibitors of human Bcl-xL; GST-Bcl-xL / FITC-Bim BH3 peptide fluorescence polarization; 320,000 tested, 0.7% active; Q07817; inhibition, % at 10.9 µM;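 active = inhibition above the mean of all tested compounds plus 3 SD, cutoff set per campaign, cut at about 30% in these data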;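 note: inhibitors lower millipolarization by displacing the labeled peptide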
Target sequence (Q07817 whole entry, looked up): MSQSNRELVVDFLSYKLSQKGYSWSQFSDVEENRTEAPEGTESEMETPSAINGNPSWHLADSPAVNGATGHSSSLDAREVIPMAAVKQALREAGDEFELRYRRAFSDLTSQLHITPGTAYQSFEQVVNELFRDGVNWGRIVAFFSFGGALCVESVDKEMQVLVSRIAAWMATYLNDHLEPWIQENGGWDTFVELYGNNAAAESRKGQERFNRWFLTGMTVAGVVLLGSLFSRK
EBV gp42 block: blocks Epstein-Barr virus glycoprotein 42 binding. inhibition, % (tested at 21.74 µM). 220,000 tested, 0.42% active. AID 1085. Fluorescence polarization binding assay, mP read-out; in the data active = inhibition above about 50%
Target sequence (Q1HVG2 whole entry, looked up): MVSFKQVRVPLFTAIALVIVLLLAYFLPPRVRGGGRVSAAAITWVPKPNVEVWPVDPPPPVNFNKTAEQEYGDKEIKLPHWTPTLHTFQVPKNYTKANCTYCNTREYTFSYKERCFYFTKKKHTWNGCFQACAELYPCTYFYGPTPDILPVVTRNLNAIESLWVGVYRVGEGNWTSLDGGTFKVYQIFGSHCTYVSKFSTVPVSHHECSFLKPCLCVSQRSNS
VIM-2 inhibitor: blocks Pseudomonas aeruginosa VIM-2 metallo-beta-lactamase; inhibition, % at 5.6 µM; purified VIM-2, nitrocefin hydrolysis, epi-absorbance fluorescence; 290,000 tested, 0.89% active;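 active = inhibition above the mean of all tested compounds plus 3 SD, cutoff set per screening run, cut at about 7.5% in these data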;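 note: red hydrolysis product quenches plate fluorescence so inhibitors raise well fluorescence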
GLD-1 TGE cf: confirmation of C. elegans GLD-1 TGE RNA binding inhibitors; 550 tested, 10% active; shares compounds with GLD-1 TGE inh; inhibition, % at 5.96 µM; GLD-1/FL-TGE RNA fluorescence polarization, biochemical;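 active = average inhibition across triplicates above the hit cutoff set in the primary screen, cut at about 32% in these data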
Each line names hits and unclear results; the compound was inactive in the other large screens (follow-up assays come after a bar, where shown).

Nc1cc(=O)[nH]c(SCCSc2cc(Cl)ccc2Cl)n1	none (no result: EBV gp42 block)
Cc1cc(Oc2ccc(=O)[nH]n2)nc(Cl)n1	GLD-1 TGE inh 35, BCLXL inh 40 | GLD-1 TGE cf inactive
COCCCN1CN(S(=O)(=O)c2ccc(Cl)cc2)c2nc3ccccc3nc21	GLD-1 TGE inh 34 | GLD-1 TGE cf inactive
Cc1cccc(C2c3[nH]c4ccccc4c3CCN2C(=O)c2cc(CC(C)C)nc(C)n2)n1 (stereo not drawn)	none
COc1ccc(NS(=O)(=O)c2ccc(Cl)s2)cn1	GLD-1 TGE inh 50, BCLXL inh 72, EBV gp42 block 57 | GLD-1 TGE cf 54
C/C(Cc1ccccc1)=N\NC(=O)CNC(=O)c1ccc(Cl)cc1	GLD-1 TGE inh 62 | GLD-1 TGE cf inactive
Cc1ccc(/C=C2/NC(=O)N(Cc3ccccc3F)C2=O)o1	GLD-1 TGE inh 34 | GLD-1 TGE cf inactive
CS(=O)(=O)Nc1ccc(C(=O)NCCSCc2c(F)cccc2Cl)cc1	GLD-1 TGE inh 37 | GLD-1 TGE cf inactive
N#Cc1ccccc1OCC(=O)NNC(=O)CNC(=O)c1cccc(Br)c1	none (no result: MEX-5 binding, IMP-1 inh, EBV gp42 block, VIM-2 inhibitor) | GLD-1 TGE cf inactive
CCOc1cc(CNC2CCCC2)cc(Cl)c1OCc1ccc(F)cc1	none
CC(=O)N(C)c1ccc(N=Nc2c(C)[nH]n(-c3ccccc3)c2=O)cc1	none (no result: EBV gp42 block)
O=C1NC(=S)CN1c1ccccc1	GLD-1 TGE inh 69, BCLXL inh 70 | GLD-1 TGE cf inactive
C/C(Cc1ccccc1)=N\NC(=O)CNC(=O)c1ccc(F)cc1	none (no result: EBV gp42 block)
CCN(CC)C(=O)CSc1nnc2nnc3cc(C)ccc3n12	GLD-1 TGE inh 42 | GLD-1 TGE cf inactive
CC1CCC(C(C)C)C(OC(=O)C2=C3c4ccccc4S(=O)(=O)N3CC2)C1 (stereo not drawn)	GLD-1 TGE inh 49 | GLD-1 TGE cf inactive
COCCN(C(=O)COC(=O)CSc1ccc(Cl)cc1)c1c(N)n(Cc2ccccc2)c(=O)[nH]c1=O	none (no result: IMP-1 inh, EBV gp42 block, VIM-2 inhibitor)
Nc1nonc1-c1nc2ccccc2n1CC(=O)N/N=C/c1ccc(-c2ccccc2C(=O)O)o1	none
O=C(CCN1C(=O)C2CC=C(Cl)CC2C1=O)NCc1ccco1 (stereo not drawn)	none
Cc1ccc(/C=C/c2nc3ccccc3[nH]2)o1	GLD-1 TGE inh 32, BCLXL inh 40 | GLD-1 TGE cf inactive
Cc1cnc(NC(=O)Cc2ccc(S(=O)(=O)N3CCOCC3)s2)s1	GLD-1 TGE inh 48 (no result: MEX-5 binding, IMP-1 inh, BCLXL inh, EBV gp42 block, VIM-2 inhibitor) | GLD-1 TGE cf inactive
Cc1ccc(C(=O)N/N=C/c2ccc(-c3ccc(Br)cc3[N+](=O)[O-])o2)o1	GLD-1 TGE inh 36, BCLXL inh 51 (no result: EBV gp42 block) | GLD-1 TGE cf 35
COc1ccc([C@H]2C(C(=O)O)=C[C@@H](CC3CCCC3)N2S(=O)(=O)c2ccc(C)cc2)cc1OC	none (no result: MEX-5 binding, IMP-1 inh, BCLXL inh, EBV gp42 block, VIM-2 inhibitor)
CC1=Nc2ccccc2/C1=C\c1sc(Nc2ccc(C)cc2)nc1O	none
COc1ccc(NC(=O)C(c2ccc(Cl)cc2)C(C)C)cn1 (stereo not drawn)	GLD-1 TGE inh 36, BCLXL inh 36 (no result: EBV gp42 block) | GLD-1 TGE cf inactive
O=C(O)c1cc(S(=O)(=O)NC23CC4CC(CC(C4)C2)C3)ccc1Cl	none (no result: EBV gp42 block)
COc1ccc(NC(=O)CSc2ccccc2)cn1	none
O=C(CN1C(=O)NC2(CCCCC2)C1=O)Oc1ccc2c(C(F)(F)F)cc(=O)oc2c1	GLD-1 TGE inh 59, BCLXL inh 33 (no result: IMP-1 inh, EBV gp42 block, VIM-2 inhibitor) | GLD-1 TGE cf 49
NS(=O)(=O)c1cccc(NC(=O)CN2CCc3ccccc32)c1	GLD-1 TGE inh 47, BCLXL inh 63 | GLD-1 TGE cf inactive
CSC1=NSC2=NC(=O)/C(=C\c3cccs3)C(=N)N12	none
O=C(COC(=O)c1ccccc1C(=O)N1CCN(c2ccccc2)CC1)Nc1ccccc1	none
CCN(CC)C(=O)Oc1ccc2c(c1)O/C(=C\c1ccco1)C2=O	none (no result: EBV gp42 block)
COc1ccc(CCNC(=O)c2cc3c(=O)n4cccc(C)c4nc3n(Cc3ccco3)c2=N)cc1OC	none (no result: EBV gp42 block)
Cc1nc2ccccc2c2oc(C(=O)Nc3ccc(C(C)C)cc3)cc12	none
COc1cc(CNC2CCCC2)cc(Cl)c1OCc1ccc(F)cc1	GLD-1 TGE inh 52 | GLD-1 TGE cf inactive
CC(C)CNc1nnnc2c1sc1nc(N3CCOCC3)c3c(c12)CC(C)(C)SC3	none
COc1ccccc1Oc1c(C)oc2c(CN3CCN(CCO)CC3)c(O)ccc2c1=O	GLD-1 TGE inh 61, BCLXL inh 95 | GLD-1 TGE cf inactive
